Bioassay records as filed in PubChem.
Shown are actives, neighbours in structure and some others; about 12% of the full set was active somewhere.
CHOP inh = CHOP inhibition in unfolded protein response; CHO-K1 CHOP-promoter luciferase, tunicamycin-induced, 15-18 h; inhibition, % at 10 µM; 220,000 compounds, 3.8% hits;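 active = compounds that reduced the stress-induced luciferase reporter signal by more than about 70% of percent inhibition, limit read from the data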
PKD1 kinase inh = PKD1 (human) kinase inhibition. AID 797. Q15139. PKD1 kinase fluorescence polarization assay. inhibition, % (test concentration not listed). 200,000 compounds, 0.056% hits
L major viab = inhibitors of Leishmania major promastigote growth | inhibition, % at 10 µM | AID 1063 | Leishmania major promastigotes, resazurin fluorescence viability | 200,000 compounds, 9% hits;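 note: promastigotes grown with compound for 44 hours at 28 °C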
Rad51 HR inh = blocks human Rad51 in homologous recombination | 200,000 compounds, 0.085% hits | AID 1385 | hRad51 DNA strand exchange, fluorescence dequenching | inhibition, % at 10 µM;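 active = inhibition above 40% at the single screening dose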
Target sequence (Q06609 whole entry, looked up): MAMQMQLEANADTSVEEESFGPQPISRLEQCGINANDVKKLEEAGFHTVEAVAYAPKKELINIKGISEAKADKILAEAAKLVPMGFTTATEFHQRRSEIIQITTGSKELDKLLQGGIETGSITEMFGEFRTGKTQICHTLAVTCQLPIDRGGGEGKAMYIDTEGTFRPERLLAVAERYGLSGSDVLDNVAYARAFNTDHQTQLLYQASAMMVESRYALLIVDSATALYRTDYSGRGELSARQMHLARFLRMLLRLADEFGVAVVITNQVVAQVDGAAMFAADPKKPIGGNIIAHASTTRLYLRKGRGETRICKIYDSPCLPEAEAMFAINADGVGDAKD
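Test system: preformed human Rad51 ssDNA filaments. Compound dosing: single dose, 10 µM final compound. Incubation: filaments 15 min 37 °C, then compound 30 min. Technique: FRET fluorescence dequenching, excitation 485 nm, emission 520 nm. Read-out basis: percent inhibition from fluorescence, normalised to plate control and blank means. Benchmarks: plate controls and plate blanks.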
Wee1 stabilizer = blocks degradation of human Wee1 kinase; HeLa Luc-Wee1K328M stability, luciferase luminescence; 100% = proteasome inhibitor MG132 effect; reporter increase, % at 5 µM; 220,000 compounds, 1.2% hits;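 active = activation above the mean of all tested compounds plus 3 SD, set per screening run, cut at about 8.8% in these data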;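 note: cells exposed to compound for 20 h before luminescence read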
Arbovirus anti = blocks arbovirus infection. 200,000 compounds, 0.37% hits. arbovirus infection cell-based antiviral screen. inhibition, % at 10 µM; in the data active = inhibition above about 30%
Hits are given with their value; i = inactive; nt = no result given. Cut-off read from the data, not from the text of the source, unless noted: active = inhibition above about 50%; inactive = the rest.

SMILES | CHOP inh | PKD1 kinase inh | L major viab | Rad51 HR inh | Wee1 stabilizer | Arbovirus anti
O=C(Nc1ccccc1)Nc1nnc(CSCc2ccccc2Cl)s1 | 90 | i | i | i | i | i
Cc1ccc(N2C(=S)N=C(Nc3ccccc3C)C23CCOC(C)(C)C3)cc1 (stereo unspecified) | 84 | i | i | i | i | i
OCCN1CCN(c2nc(NCc3ccco3)c3ccccc3n2)CC1 | i | i | i | i | i | i
COc1ccc(-n2cnnc2SCC(=O)NC2CCCc3ccccc32)cc1 (stereo unspecified) | i | i | 69 | i | i | i
COc1ccc(C(=O)NC(=S)N2CC(C)OC(C)C2)cc1OC (stereo unspecified) | i | i | i | i | i | i
Cc1ccsc1C(=O)Nc1ccc2c(c1)OCCO2 | i | i | i | i | i | i
Cc1ccc2c(c1)CCCN2C(=O)c1ccoc1C | i | i | i | nt | i | i
CC(C)CNC(=O)c1ccc(NC(=O)c2cccs2)cc1 | i | i | 52 | i | i | i
COc1cccc(-c2nc(CS(=O)(=O)CC(=O)Nc3c(C)cccc3C)c(C)o2)c1 | i | i | i | i | i | i
O=[N+]([O-])c1ccc(-c2cn3c(n2)CCC3)cc1 | i | nt | nt | i | i | nt
Cc1ccc(SCc2nc3ccccc3n2CC(=O)Nc2c(C)cccc2C)cc1 | 89.6 | i | i | i | i | i
CCOC(=O)c1cncc(C#CCO)c1 | i | nt | nt | i | i | nt
Cc1cc(C)c(NC(=O)CS(=O)CC(=O)Nc2ccc(F)cc2F)c(C)c1 (stereo unspecified) | i | nt | nt | i | i | nt
O=C(Cc1cccs1)NC1(C(=O)NC2CCCC2)CCCCC1 | i | i | i | nt | i | i
Cn1cc(/C=C2\SC(=O)N(c3ccccc3)C2=O)c2ccccc21 | i | i | i | i | i | i
CCOc1cccc(OCCOCCN(C)Cc2ccccc2)c1 | i | i | 79 | i | i | i
NS(=O)(=O)c1ccc(N=Nc2c(-c3ccccc3)[nH]n(-c3nc(-c4ccccc4)cs3)c2=O)cc1 | i | i | 73.3 | i | i | i
Cc1ccc(C(C#N)c2ccc(C(=O)c3ccc(F)cc3)cc2)cc1 (stereo unspecified) | i | i | 54.4 | i | i | i
Cn1cc(CNC(=O)C2CCCCC2)cn1 | i | i | i | i | i | i
Cc1cccc2cc(CN(CCCN(C)C)C(=S)NCCc3ccccc3)c(=O)[nH]c12 | i | i | 64.7 | i | i | i
COc1ccc(-n2c(C)nc3cc(C(=O)NCc4ccco4)ccc32)cc1 | i | i | i | i | i | i
COc1cccc(C(=O)Nc2ccc(F)cc2F)c1 | i | i | i | i | i | i
CN1c2ccccc2C(C)(C)C12C=Cc1cc(O)ccc1O2 (stereo unspecified) | nt | i | 99 | i | i | i
Cc1cccc(-c2cc(C(=O)Nc3sc(C)c(C)c3C(N)=O)c3ccccc3n2)c1 | i | i | i | nt | i | i
Cc1ccc(OCCN2CCN(c3nc(NCc4ccco4)c4ccccc4n3)CC2)cc1 | i | i | 99 | nt | i | i
SMILES | CHOP inh | PKD1 kinase inh | L major viab | Rad51 HR inh | Wee1 stabilizer | Arbovirus anti
Cc1sc(/C=C2\C(=O)ON=C2c2ccccc2)cc1Br | 88 | i | i | nt | i | i
O=C(C[n+]1cc(-c2ccc(Cl)cc2)n2c1CCC2)N1c2ccccc2Sc2ccccc21 | i | i | 81 | i | i | i
Cc1ccc(C(=O)N2CCN(Cc3ccc4c(c3)OCO4)CC2)o1 | i | i | i | i | i | i
COc1ccc(-c2nc(NC(=O)Cn3cnnn3)sc2C)cc1 | i | i | i | i | i | i
COc1ccc(N2C(=O)CSC23C(=O)N2CCCc4cccc3c42)cc1 (stereo unspecified) | i | i | i | i | i | i
CC1CCC2(CC1)NC(=O)N(Cc1cccc(C(F)(F)F)c1)C2=O (stereo unspecified) | i | i | 100 | i | i | i
O=C(COc1ncnc2ccccc12)Nc1cc([N+](=O)[O-])ccc1F | i | nt | nt | i | i | nt
Cc1ccc(-c2nnc(-c3cccc(Br)c3)o2)cc1 | i | i | i | i | i | i
O=C(CSc1nc2ccccc2n1CCc1ccccc1)c1ccc(O)c(O)c1 | i | i | i | nt | i | i
COc1cccc(C(=O)Oc2cc3c4c(c2)C(C)=CC(C)(C)N4C(=O)C3=O)c1 | i | i | i | i | i | i
CCCn1c(=O)c(C#N)cn(C2CC2)c1=O | i | nt | nt | i | i | nt
COc1ccc(-c2c(-c3ccsc3)oc3ccc(N4CCOCC4)cc23)cc1 | nt | nt | nt | i | nt | nt
COC(=O)c1ccc(NC(=O)Cn2nc(C)cc2C)cc1 | i | i | i | i | i | i
Cc1cc(C)n(Cc2ccc(Cl)c(Cl)c2)c(=O)c1S(=O)(=O)c1ccccc1 | 74 | i | i | nt | i | i
CC1CCCCN1C(=O)C(Cc1ccccc1)N1C(=O)C2CCCCC2C1=O (stereo unspecified) | i | i | 62 | i | i | i
CCOC(=O)c1ccc(-n2c(C)nc3c(cnn3-c3ccc(Cl)cc3)c2=O)cc1 | 76 | i | i | i | i | i
O=C(N/N=C/c1ccco1)c1cc(-c2cccc(Br)c2)nc2ccccc12 | i | i | i | nt | i | i
COC(=O)c1ccc2c(=O)[nH]c(CSc3nc(C)cs3)nc2c1 | i | i | i | i | i | i
COc1ccccc1NS(=O)(=O)c1cc(NC(=O)C2CC2)ccc1N1CCOCC1 | i | i | 88 | i | i | i
Cc1ccc(C2=NN(CCC(=O)NCCC(C)C)C(=O)CC2)cc1 | i | i | 73 | i | i | i
CCOc1ccc(OCCN(C)Cc2ccccc2)cc1 | i | i | 93 | i | i | i
COc1ccccc1NC(=S)N(CCc1nc2cc(C)c(C)cc2[nH]1)Cc1cccnc1 | i | i | 57.1 | i | i | i
N#CC1=C(N)N(c2ccc(Oc3ccccc3)cc2)C(=O)C1 | i | i | 91 | i | i | i
Cc1ccc(N2C(=O)NC(C(F)(F)F)(C(F)(F)F)C3=C2CC(C)(C)CC3=O)cc1 | i | i | 51 | i | i | i
CN(Cc1ccccc1)C(=S)NC(=O)c1ccccc1 | i | i | i | i | i | i
SMILES | CHOP inh | PKD1 kinase inh | L major viab | Rad51 HR inh | Wee1 stabilizer | Arbovirus anti
O=C1/C(=C/c2cccs2)N=C(c2cccs2)N1Nc1ccccc1 | 94 | i | i | i | i | i
CC(=O)c1ccc(C(C)(C)c2ccc(C(C)=O)s2)s1 | i | i | i | i | 9.3 | i
CSCCCNC(=O)c1ccc(OC2CCN(CCc3ccccc3)CC2)cc1 | i | i | 75 | i | i | i
CCOC(=O)C1(C)NC(c2ccco2)C2C(=O)N(CC)C(=O)C21 (stereo unspecified) | i | i | i | i | i | i
Cc1cc(C)c(C#N)c(Oc2ccccc2Br)n1 | i | i | i | i | i | i
COc1ccc2c(c1)c(=O)c(C(=O)c1ccccc1)cn2Cc1ccc(C)cc1 | i | i | 52 | i | i | i
COc1ccc(OC)c(-n2c(SCC(=O)NCc3ccco3)nnc2-c2c[nH]c3ccccc23)c1 | i | i | 96.3 | i | i | i
CCOc1ccccc1NC(=O)C1CCN(S(=O)(=O)c2c(C)noc2C)CC1 | i | i | 97.5 | i | i | i
CCN1CCCC1CNCc1ccccc1OCc1ccc(F)cc1 (stereo unspecified) | i | i | 100 | i | i | i
